Compound activity: PubChem BioAssay, several laboratories
CSN deneddyl inh: CSN deneddylation inhibition | Q92905 | Purified CSN, SCF-Nedd8-OG deneddylation, fluorescence polarization | inhibition, % at 12.5 µM | 360,000 compounds, 0.38% hits | AID 651999;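 active = pattern-corrected inhibition above about 35%, with an unprinted fluorescence ratio check between 0.5 and 1.5, limit read from the data, passing the limit was not always enough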;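 note: 0% = enzyme with substrate and 100% = substrate without enzyme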
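Assay system: HEK293T-derived human Csn5 enzyme; quantity: 0.24 nM enzyme; medium: Tris/NaCl/DTT buffer, pH 7.5; also added: substrate SCFSkp2-Nedd8OG, 10 nM; doses: 12.5 µM compound; schedule: 90 min reaction at room temperature; signal: FP; read-out: % inhibition of substrate cleavage by Csn5; benchmarks: substrate-only high control, full reaction low control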
TPT1 inhibitor: inhibitors of Candida albicans tRNA 2'-phosphotransferase TPT1 | recombinant caTPT1, FP RNA substrate dephosphorylation | 300,000 compounds, 0.81% hits | AID 1962 | inhibition, % at 5 µM;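 active = inhibition above the mean of all tested compounds plus 3 SD, set per screening campaign, cut at about 24% in these data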;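 note: plate controls were DMSO alone for no effect and ferristatin control at 100 nM for full effect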
Rpn11 inh: inhibitors of human proteasome Rpn11; O00487; human 26S proteasome, Ub4-pepOG fluorescence polarization; 20S core pre-blocked with epoxomicin; inhibition, % at 20 µM; 360,000 compounds, 0.59% hits; AID 588493;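 active = inhibition at 20 µM, scaled to each plate's controls, above about 33%, limit read from the data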
Target sequence (O00487 whole entry, looked up): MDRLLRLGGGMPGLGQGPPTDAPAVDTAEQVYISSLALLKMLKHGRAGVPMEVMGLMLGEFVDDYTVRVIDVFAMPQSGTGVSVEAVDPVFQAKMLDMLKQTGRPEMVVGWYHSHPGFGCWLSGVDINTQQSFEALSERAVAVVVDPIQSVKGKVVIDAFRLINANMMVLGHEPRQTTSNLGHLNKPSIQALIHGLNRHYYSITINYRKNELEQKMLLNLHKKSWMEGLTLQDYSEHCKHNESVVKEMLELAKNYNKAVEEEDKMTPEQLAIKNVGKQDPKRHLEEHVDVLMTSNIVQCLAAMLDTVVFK
HNF4A DNA FP: change in binding of human HNF4 alpha to DNA | HNF4a-FITC DNA binding, fluorescence polarization, 1 h | activity change, % at 10 µM | 360,000 compounds, 0.3% hits; in the data active = activity change above about 30%, passing the limit was not always enough
caTPT1 confirm: confirmation of Candida albicans TPT1 inhibitors; shares compounds with TPT1 inhibitor; recombinant caTPT1, fluorescence polarization, RNase T1 coupled; inhibition, % at 5 µM; 2,400 compounds, 74% hits; AID 2149;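 active = inhibition above the primary screen limit, the mean inhibition of all tested compounds plus 3 SD, cut at about 25% in these data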
RNase T1 counter: blocks Aspergillus oryzae RNase T1, a TPT1 counter-screen; 2,400 compounds, 83% hits; RNase T1 cleavage, fluorescence polarization, 1536-well; shares compounds with TPT1 inhibitor; inhibition, % at 5 µM;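 active = inhibition above the solvent-only control well mean plus 3 SD, limit set per screening run, cut at about 23% in these data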;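 note: plate controls were DMSO wells with enzyme for no effect and wells without RNase T1 for full effect; inhibitors block cleavage so intact labeled substrate keeps polarization high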
Target sequence (P00651 whole entry, looked up): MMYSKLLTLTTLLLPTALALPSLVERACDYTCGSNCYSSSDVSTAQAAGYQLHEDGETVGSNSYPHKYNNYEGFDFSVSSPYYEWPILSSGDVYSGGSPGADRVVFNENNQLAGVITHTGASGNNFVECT
The depositor's hits bear a star; . = no result shown. Sampled rows, rich in hits. Any-hit rate of the full collection: about 1.5%.

SMILES | CSN deneddyl inh | TPT1 inhibitor | Rpn11 inh | HNF4A DNA FP | caTPT1 confirm | RNase T1 counter
CSC1=NSC2=NC(=O)/C(=C\c3coc4ccccc4c3=O)C(=N)N12 | 55 | 62* | 24 | 48 | 61* | 65*
COc1ccc(N/C=C2\CCc3ccccc3C2=O)cc1 | 18 | 51* | . | 22 | 59* | 71*
CCCN1C(=O)/C(=C/c2ccncc2)SC1=S | -7 | 0 | -6 | 0 | . | .
N#CC1=C(N)OC2=C(CC/C2=C\c2ccc(F)cc2)C1c1ccc(F)cc1 (centres undefined) | . | 103* | . | . | 95* | 102*
Cc1ccccc1-n1c(C)cc(/C=N/Nc2ccc([N+](=O)[O-])cn2)c1C | 6 | 38* | 22 | 11 | 41* | 56*
COc1ccc(/C=C(\C#N)C(=O)Nc2cccc3ncccc23)cc1OC | 5 | 7 | -3 | 4 | . | .
CCCOc1ccc(C(=O)Nc2ccc(N3CCN(C(=O)c4ccco4)CC3)cc2)cc1 | -1 | -1 | -2 | -2 | . | .
COc1cc2c(cc1OC)-c1cc(OCCN3CCOCC3)nc(=O)n1CC2 | 12 | 25* | 16 | 3 | 32* | 44*
O=C(C1=C(O)C(=O)N(CCN2CCOCC2)C1c1cccs1)c1cc2ccccc2o1 (centres undefined) | 0 | 55* | 17 | 5 | 7 | 14
CC(C)(C)C(=O)/C=c1\[nH]c(=O)/c(=C\c2ccc(F)cc2)s1 | -2 | 4 | -2 | 5 | . | .
COC(=O)c1ccc(-c2sc3nc(N4CCOCC4)c4c(c3c2N)CCCC4)o1 | . | 58* | . | . | 57* | 68*
Cc1cc(C)c(-c2cc(C(=O)Nc3cc(C)ccc3C)[nH]n2)c(O)c1 | 0 | 0 | -10 | 0 | . | .
Cc1ccc(CNc2ccc3c(c2)OCO3)c(C)c1 | . | 26* | . | . | 20 | 35*
CCOC(=O)N1CCN(S(=O)(=O)N2CCCC(C(=O)NCc3cccc(OC)c3)C2)CC1 (centres undefined) | -1 | 4 | -3 | 8 | . | .
Cn1c(C(=O)NC2CCCCC2)cc2c(=O)n(C)c3ccccc3c21 | 3 | 67* | 6 | 2 | 2 | 1
CCOC(=O)c1sc(N)c(C#N)c1COC(=O)CNC(=O)c1ccccc1 | 41* | 79* | . | 74* | 92* | 100*
O=C(O)c1cccc(Cn2c(Cl)c(/C=N/Nc3ccccc3)sc2=O)c1 | 11 | 48* | 35 | 12 | 65* | 79*
CC(=O)c1ccc(NC(=O)C(C)Sc2nnc(C3CCCCC3)o2)cc1 (centres undefined) | . | 0 | . | . | . | .
CCOC(=O)CCSc1nc(C)cc(C(F)(F)F)c1C#N | 38* | 25* | . | 28 | 33* | 44*
CCN1CCN(Cc2c(C(=O)N/N=C(\C)c3ccc(Cl)c(Cl)c3)nnn2-c2nonc2N)CC1 | . | -3 | . | . | . | .
O=S(=O)(NCc1ccc(F)cc1)c1ccccc1Br | -1 | . | -2 | -1 | . | .
O=C(COC(=O)CNC(=O)c1ccccc1F)Nc1ccc2c(c1)OCCO2 | -3 | 55* | 3 | 4 | 4 | 6
Cc1cccc(C)c1NC(=O)C1(C)CN(S(C)(=O)=O)CC(=O)N1CCc1ccccc1F (centres undefined) | 2 | . | . | 2 | . | .
CCOc1ccc(/C=C2/SC(=S)N(C(C(=O)O)c3ccccc3)C2=O)cc1OCC (centres undefined) | 1 | . | 34 | 4 | . | .
C=CCn1c(=O)/c(=C2/Sc3ccccc3N2CC)s/c1=C1/C(=O)NN=C1C | . | 44* | . | . | 48* | 59*
SMILES | CSN deneddyl inh | TPT1 inhibitor | Rpn11 inh | HNF4A DNA FP | caTPT1 confirm | RNase T1 counter
COc1cc(OC)cc(C(=O)NC(C(=O)Nc2ccc3nc(C)sc3c2)C(C)C)c1 (centres undefined) | -1 | . | 8 | 3 | . | .
CN1/C(=C\C=C2/SC(=S)N(CC(=O)O)C2=O)C(C)(C)c2ccccc21 | -74 | 79* | . | -98 | 74* | 78*
CCOC(=O)c1cc(C#N)c(SCC(N)=O)[nH]c1=O | -3 | 32* | -10 | -16 | 40* | 50*
Cc1ccc(S(=O)(=O)N2[C@@H](c3cccc(C)c3)C(C(=O)O)=C[C@H]2C(C)(C)C)cc1 | -5 | . | 5 | 0 | . | .
C[C@H](CO)N1C[C@H](C)[C@@H](CN(C)S(=O)(=O)c2ccc(Oc3ccccc3)nc2)OCc2cn(nn2)CCCC1=O | 3 | . | -7 | 0 | . | .
CC(=O)NC(CCc1ccc(Cl)c(Cl)c1)c1cccc(O)c(=O)c1 (centres undefined) | 2 | . | 20 | -4 | . | .
CC(C)CSC1=NSC2=NC(=O)/C(=C\c3coc4ccccc4c3=O)C(=N)N12 | -75 | 43* | -34 | 2 | 10 | 26*
O=C(O)CC/C(=N\Nc1ccc([N+](=O)[O-])cc1S(=O)(=O)N1CCOCC1)c1cccs1 | 10 | 29* | 24 | -1 | 41* | 52*
NC(=O)c1cc[n+](CC2=C(C(=O)O)N3C(=O)[C@@H](NC(=O)C(c4ccccc4)S(=O)(=O)[O-])[C@H]3SC2)cc1 (some centres undefined) | 17 | 41* | 38 | -78 | 39* | 9
CCN=C1SC(C(=O)Nc2cccc(Cl)c2)CC(=O)N1CC (centres undefined) | 0 | 2 | -4 | -2 | . | .
CCOC(=O)c1c(/N=C/N(C)C)sc(/C=N/Nc2ccccc2)c1-c1ccccc1Cl | 11 | 35* | 25 | 17 | 40* | 52*
COc1cc(/C=C(\C#N)c2nc3ccccc3s2)ccc1OCC(=O)Nc1ccccc1 | 40* | 60* | . | 33* | 32* | 44*
Cc1ccc(/C=C/C(=O)c2ccccc2O)cc1 | 5 | 2 | -5 | 1 | . | .
CCOc1ccc(S(=O)(=O)Nc2nc3ccccc3nc2Nc2ccc(N3CCOCC3)cc2)cc1 | -16 | 28* | -34 | -17 | 10 | 17
Cc1ccc(C)c(NC(=O)CN(C)C(=O)c2ccccc2Cc2ccccc2)c1 | -4 | -1 | -1 | -3 | . | .
CC(C)=C(C#N)c1nc2ccccc2s1 | -4 | 25* | 6 | -1 | 8 | 9
O=C(N/N=C/c1ccncc1)c1cccc(N/N=C/c2ccncc2)c1 | -4 | 6 | 1 | -1 | . | .
CC1C/C(=C/c2ccncc2)C(=O)/C(=C/c2ccncc2)C1 (centres undefined) | 18 | 3 | 12 | 0 | . | .
COc1ccc(-c2csc(C(C)(O)c3ccc(F)c(F)c3)n2)cc1 (centres undefined) | 6 | . | -1 | -4 | . | .
CCc1nnc(NC(=O)CSc2nc3[nH]c(=O)cc(O)c3s2)s1 | -3 | . | 17 | 1 | . | .
CSc1nsc(/C=C/Nc2ccc(C)c(C)c2)c1C#N | 14 | 34* | . | 97 | 66* | 85*
COc1ccc(/C=N/N2C(=O)CSC2=S)cc1 | 0 | 7 | 10 | 4 | . | .
CCOC(=O)/C(=C/C=C1\Sc2ccccc2N1CC)C(C)=O | 133 | 174* | . | 176 | 189* | 170*
C/C(=N/NC(=O)c1cc(-c2cccc([N+](=O)[O-])c2)n[nH]1)c1cccc(O)c1 | 5 | 3 | 1 | 1 | . | .
CC(=Nc1ccc(Br)cc1)c1sc2ccccc2c1O | 7 | 78* | 26 | 17 | 88* | 95*
CN(C)c1ccc(/C=N/N=C2/NC(=O)/C(=C/c3ccc([N+](=O)[O-])cc3)S2)cc1 | 1 | 44* | 12 | 5 | 49* | 63*
